For ten compounds, IC50 and MIC results are on record in ChEMBL document CHEMBL1157224, “2-substituted furans from the roots of Polyalthia evecta” (J Nat Prod, 2006).

One test concerns Human alphaherpesvirus 1. The test is described as follows: Antiviral activity against HSV1. The format is functional, organism-based. In short, it runs like this:
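Herpes simplex type 1 antiviral test by colorimetric method per Skehan; IC50 read-out; acyclovir as reference.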

In test [1] the test system is Mycobacterium tuberculosis. The test is described as follows: Antimicrobial activity against Mycobacterium tuberculosis H37Ra by microplate alamar blue assay. It counts as functional. An outline of the steps: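 M. tuberculosis H37Ra in microplate Alamar Blue assay; MIC read-out; isoniazid and kanamycin sulfate as reference drugs.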
For orientation: The colour change of resazurin is a common sign of viable cells or microbes.

In test [2] the test system is Plasmodium falciparum. The test is described as follows: Antimalarial activity against Plasmodium falciparum K1 by [3H]hypoxanthine uptake. It counts as functional, organism-based. An outline of the steps:
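Multidrug-resistant K1 parasites cultured per Trager–Jensen. In vitro microculture radioisotope test, with parasite growth read as [3H]-hypoxanthine uptake. IC50 is the concentration giving 50% reduction in parasite growth. Artemisinin run as standard.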

Test [3] has as its system Plasmodium falciparum. The test is described as follows: Antimicrobial activity against Plasmodium falciparum. The format is functional, organism-based. In short, it runs like this:
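P. falciparum K1 (multidrug-resistant) kept in culture per Trager–Jensen; microculture radioisotope test; growth read as [3H]-hypoxanthine uptake; IC50 = concentration giving 50% fewer parasites; artemisinin as reference standard.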

The next test has as its system NCI-H187. The test is described as follows: Cytotoxicity against human NCI-H187 cells. It counts as functional, cell-based. An outline of the steps:
(§1)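 Human breast cancer (BC) and small cell lung cancer (NCI-H187) lines; colorimetric assay per Skehan; IC50 read-out; ellipticine as reference.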

The nature of test [4]: Cytotoxicity against human BC clls. It counts as functional, cell-based. In short, it runs like this: as §1

Converted amounts (≈) assume the structure as drawn.

A word on the IC50: it is the concentration that gives 50% inhibition. By MIC is commonly meant the least concentration at which growth counts as inhibited. Read a high MIC as weaker potency.

In the test on Human alphaherpesvirus 1, `O=C(O)CCCC#CCCCCCCCCCCCCCc1ccco1` had an IC50 of 19.4 µg/mL (≈ 53.8 µM).
Same read-out and setting: the result for `Nc1nc2c(ncn2COCCO)c(=O)[nH]1` [ACYCLOVIR] reads 1.1 µg/mL (≈ 4.88 µM).
In turn, `NC[C@H]1O[C@H](O[C@H]2[C@H](O)[C@@H](O[C@H]3O[C@H](CO)[C@@H](O)[C@H](N)[C@H]3O)[C@H](N)C[C@@H]2N)[C@H](O)[C@@H](O)[C@@H]1O.O=S(=O)(O)O` [KANAMYCIN SULFATE] showed a minimal inhibitory concentration (MIC) in test [1] of 2 µg/mL.
The compound `C[C@@H]1CC[C@H]2[C@@H](C)C(=O)O[C@@H]3O[C@@]4(C)CC[C@@H]1[C@]32OO4` [ARTEMISININ] returned an IC50 in the test with Plasmodium falciparum [2] of 0.001 µg/mL (≈ 0.00354 µM).
Consider `NNC(=O)c1ccncc1` [ISONIAZID], for which the MIC in test [1] came to 0.04 µg/mL (≈ 0.292 µM).
As for `COC(=O)CCCC#CC#CCCCCCCCCCCCc1ccco1`, half-maximal inhibition with Plasmodium falciparum [3] (IC50) required 3.7 µg/mL (≈ 9.99 µM).
With `COC(=O)CCCC#CCCCCCCCCCCCCCc1ccco1`, the MIC in test [1] is 3.1 µg/mL (≈ 8.28 µM).
In test [1], `OCCCCCCCCCCCCCC#CC#CCCCCc1ccco1` displayed an MIC of 6.25 µg/mL (≈ 16.9 µM). In addition, the IC50 in the test with NCI-H187 was 12.4 µg/mL (≈ 33.5 µM).
With `O=C(O)CCCC#CC#CCCCCCCCCCCCc1ccco1`, the 50% inhibitory concentration (IC50) in the test on Plasmodium falciparum [3] turned out to be 50 µg/mL (≈ 140 µM); in the test with Human alphaherpesvirus 1 it was 47 µg/mL (≈ 132 µM).
In turn, `Cc1c2ccncc2c(C)c2c1[nH]c1ccccc12` [ELLIPTECINE] returned a half-inhibitory concentration (IC50) in test [4] of 0.32 µg/mL (≈ 1.3 µM).
